Measured values published in the RNAGym collection of RNA variant scans (doi:10.1126/science.aae0568).
Variants at the floor of the assay were thinned out.

B1: tRNA (parent)
chain: GUUCCGUUGGCGUAAUGGUAACGCGUCUCCCUCCUAAGGAGAAGACUGCGGGUUCGAGUCCCGUACGGAACG

Variants of: B1
Assay: yeast fitness relative to wild type (ratio to wild type); higher = fitter; tRNA-Arg(CCU), competitive growth, 37 C, YPD
In short: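 Genotype frequency changes were the basis for Darwinian fitness relative to wild type. The frequencies came from 100-nucleotide paired-end sequencing of gene amplicons from the start population and each end population of pooled yeast strains with tRNA-Arg(CCU) gene variants at the native locus. Competition ran in YPD at 37°C for 24 hours in six replicates, genotypes needed ≥ 100 starting reads, and estimates < 0.5 were set to 0.5.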

Row | Variant | yeast fitness
1 | GUUCCGUUGGCGUAGUGGUAACGCGUCUCCCUCCUAAGGAGAAAACUGCCGGUUCGAGUCCCGUACGGAACG [A15G G44A G50C] | ≤ 0.5
2 | GUUCCGUUGGCGUAGUGGUAACGCGUCUCUCUCCUAAGGAGAAGACUGCGGGUUCGAGUCCCGUACGGUACG [A15G C30U A69U] | 0.609
3 | GUUCCGUUGGCGUAGUAGUAACGCGUCUCACUCCUAAGGAGAAGACUGCGGGUUCGAGUCACGUACGGAACG [A15G G17A C30A C61A] | ≤ 0.5
4 | GUUCCGUUGGCGUAGUGGUAACGCGUCUACCUCCUAAGGAGAAGACUGCGGGUUCGACUCCCGUACGGAACG [A15G C29A G58C] | 0.503
5 | GUUCCGUUGGCGUAGUGGUAACGCGUCUCCCUCCUAAGGAGAAGACUGCGGGUUCGGGUCCCGUACGGAACG [A15G A57G] | 0.899
6 | GUUCCGUUGGCGUAGUGGUAACGCGUCUCCCUCCUAAGGACAAGACUGCGCGUUCGAGUCGCGUACGGAACG [A15G G41C G51C C61G] | 0.726
7 | GUUCCGUUGGCGUAGUGGUAACGCGUCUGCCUCCUACGGAGUAGACUGCGGGUUCGGGUCCCGUACAGAACG [A15G C29G A37C A42U A57G G67A] | ≤ 0.5
8 | GUUCCGUUGGCGUAGUGGUAACGCGUCUCCGUCCUAAGGAGAACAGUGCGGGUUCGAGUCCCGUACGGAACG [A15G C31G G44C C46G] | 0.647
9 | GUUCCGUUGGCGUAGUGGUAACGCGUCUCCCUCCUAAGGAGAACACUGCGGGUUCGAGUCCCGUACGUAACG [A15G G44C G68U] | ≤ 0.5
10 | GUUCCGUUGGCGUAGUGGUAACGAGUCUCCCUCCUAAGGAGAAGACUGCGGGUUCGAGUCCCGCACGGAACG [A15G C24A U64C] | ≤ 0.5
11 | GUUCCGUUGGCGUAGUGGUAACGGGUCACCCUCCUAAGGAGAAGACUGCGGCUUCGAGUCCCGUCCGGAACG [A15G C24G U28A G52C A65C] | ≤ 0.5
12 | GUUCCGUUGGCGUAGUGGUAACGCGUCUCCCUCCUAAGGAGAAGACUGCGGGUUCGUGUCCCGUUCGGAACG [A15G A57U A65U] | ≤ 0.5
13 | GUUCCGUUGGCGUAGUCGUAACGCGUCUCCCUACUAAGGAGAAGACUGCGGGUUCCAGUCCCGUCCGAAACG [A15G G17C C33A G56C A65C G68A] | ≤ 0.5
14 | GUUCCGUUGGCGUAGUGGUAACGCGUCUCCCUCCUAAGGAGAAGACUACGGGUUCGAGUCCUGUACGGAACG [A15G G48A C62U] | 1.03
15 | GUUCCGUUGGCGUAGUAGUAACGCGUCUCCCUCCUAAGGAGAAGACUACGGGUUCGAGUCCCGUACGGAACG [A15G G17A G48A] | 0.681
16 | GUUCCGUUGGCGUAGUGGUAACGGGUCUCCCUCCUAAGGAGAAGACUGUGGGUUCGAGUCCCGUACGGAACG [A15G C24G C49U] | 0.541
17 | GUUCCGUUGGCGUAGUGAUAACGCGUCUCCCUCCUAAGGAGAAGACUGCGGGUUCGAGUCCCGUACGGUACG [A15G G18A A69U] | 0.648
18 | GUUCCGUUGGCGUAGUGGUAACGCGUCUCGCUCCUAAGGAGCCGAGUGCGGGUUCGAGUCCCGUCCGGAACG [A15G C30G A42C A43C C46G A65C] | ≤ 0.5
19 | GUUCCGUUGGCGUAGUGGUAACGCGUCUCCCUCCUAAGAGGAAGACUGCGGGUUCGCGUCCCGUACGGAACG [A15G G39A A40G A57C] | 0.534

Row | Variant | yeast fitness
20 | GUUCCGUUGGCGUAGUGGUAACGGGUCUCCGUCCUAAGGAGAAGACUGCAGGUUCGAGUCCCGUACGGAACG [A15G C24G C31G G50A] | ≤ 0.5
21 | GUUCCGUUGGCGUAGUGGUAACGCGUCUCACUCCUAAGGAGAAGACUGCGGGUUCGAGUCCGGUACGGAACG [A15G C30A C62G] | 0.634
22 | GUUCCGUUGGCGUAGUGGUAACGCGUCUCCCUCCUAAGGAGAAGACUGCGGGUUCGAGUCCCAUACGGAACG [A15G G63A] | 0.926
23 | GUUCCGUUGGCGUAGUGGUAACGCGUCUGCCUACUAAGGAGAAGACUGCGGGUUCGAGUCCCGUACAGAACG [A15G C29G C33A G67A] | 0.569
24 | GUUCCGUUGGCGUAGUGGUAACGCGUCUCCCUCCUAAGGAGAAGACUGCGGGUUCAAGUCCCGUCCGGAACG [A15G G56A A65C] | 0.619
25 | GUUCCGUUGGCGUAGUGGUAACCCGUCUCCCUCCUAAGGAGAAGACUGCGGGUUCGAGUCCCGUACGGAACG [A15G G23C] | 0.712
26 | GUUCCGUUGGCGUAGUAGAAACGCGUCUCCCGCCUAAGGAGAAGACUGCGGGUUCGAGUCCCGUACGGAACG [A15G G17A U19A U32G] | ≤ 0.5
27 | GUUCCGUUGGCGUAGUGGUAACGCGUCUCCCUCUUAAGGUGAAGACUGCGGGUUCGAGUCCCGUACGGCACG [A15G C34U A40U A69C] | ≤ 0.5
28 | GUUCCGUUGGCGUAGUGGUAAGGCGUCUCCCUCCUAAGGAGAAGACUGCGGGUUCGAGUCCCGUACGGAACG [A15G C22G] | 0.893
29 | GUUCCGUUGGCGUAGUGGUAACGCGUCUCCCUCCUAAGGAGAAGACUGCGGGUUCAAGUCCUGUACGGACCG [A15G G56A C62U A70C] | 0.543
30 | GUUCCGUUGGCGUAGUGGUAACACGUCUCCCUCCUAAGGAGAAGACUGCGGGUUCGAGUUCCGUACGGAACG [A15G G23A C60U] | ≤ 0.5
31 | GUUCCGUUGGCGUAGUGGUAACGAGUCUCCCUCCUAAGGAGAAGAAUGCGGGUUCGAGUCCCGUACGGAACG [A15G C24A C46A] | 0.64
32 | GUUCCGUUGGCGUAGUGGUAACGCGUCUCCCUUCUAAGGGGAAGACUGCGCGUUCGUGUCCCGUACGGAACG [A15G C33U A40G G51C A57U] | ≤ 0.5
33 | GUUCCGUUGGCGUAGUGGUAACGCGUCUCCUUCCUAAGGAGAAGACUGCGGGUUCGAGUUCCGUACGGAACG [A15G C31U C60U] | 0.543
34 | GUUCCGUUGGCGUAGUGGUAACGCGUCUCCCUCCUAAGGAGAAGACUACGGGUUCGAGUCCCGUCCGGAACG [A15G G48A A65C] | 0.686
35 | GUUCCGUUGGCGUAGUGGUAACGCGACUCCCUCCUAAGGAGAAGACUGCGGGUUCGAGUCCCGUAAGGAACG [A15G U26A C66A] | ≤ 0.5
36 | GUUCCGUUGGCGUAGUGGUAACGCGUCUCCCUCCUAAAGCCAAGACUGUGGGUUCGAGUCCCGUACGGAACG [A15G G38A A40C G41C C49U] | 0.597
37 | GUUCCGUUGGCGUAGUGCUAACGCGUCUCCCUCCUAAGGAGAAGACUGCGGGUUCGAGUCCCGUACGGAACG [A15G G18C] | 0.7
